# In ChEMBL document CHEMBL1124366, “Synthesis and biological properties of N63-carboxamides of teicoplanin antibiotics. Structure-activity relationships” (J Med Chem, 1989):
# What was measured:
# [1] = system: Streptococcus pyogenes; assay: Subcutaneously administration into mice infected with Streptococcus pyogenes C 203; format: functional; conditions: sc
# In short: (§1)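 Mice (five per treatment group, five groups) infected intraperitoneally with about 10⁵ cells of Strep. pyogenes C 203, about 100× the LD50. ED50 (mg/kg) was calculated from the percentage of mice surviving at each dose on day 7.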
# [2] = system: Streptococcus pyogenes; assay: In vitro minimum inhibitory concentration against Streptococcus pyogenes C 203; format: functional
# [3] = system: Staphylococcus haemolyticus; assay: In vitro minimum inhibitory concentration against Staphylococcus hemolyticus 602 cell line; format: functional; conditions: strain 602
# [4] = system: Pseudomonas aeruginosa; assay: In vitro minimum inhibitory concentration against Pseudomonas aeruginosa ATCC 10145; format: functional
# [5] = system: Staphylococcus epidermidis; assay: In vitro minimum inhibitory concentration against Staphylococcus epidermis ATCC 12228; format: functional
# [6] = system: Staphylococcus aureus; assay: In vitro minimum inhibitory concentration against Staphylococcus aureus Tour; format: functional
# [7] = system: Escherichia coli; assay: In vitro minimum inhibitory concentration against Escherichia coli SKF 12140; format: functional
# [8] = system: Proteus vulgaris; assay: In vitro minimum inhibitory concentration against Proteus vulgaris X 19 ATCC 881; format: functional
# [9] = system: Enterococcus faecalis; assay: In vitro minimum inhibitory concentration against Streptococcus faecalis ATCC 7080; format: functional
# [10] = system: Streptococcus pneumoniae; assay: In vitro minimum inhibitory concentration against Streptococcus pneumoniae UC41; format: functional
# [11] = system: Ac2-L-Lys-D-Ala-D-Ala peptide; assay: Association constant with Ac2-L-Lys-D-Ala-D-Ala
# In short: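 UV difference spectroscopy at 24 ± 2 °C in 4-cm unthermostated cells. Antibiotic was at 30 μM in 10% MeOH in sodium phosphate buffer, pH 9, and titrated with Ac2-L-Lys-D-Ala-D-Ala. ΔA was monitored at 294 nm. Ka was taken from the slope of a Scatchard plot.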
# [12] = system: Streptococcus pyogenes; assay: In vivo effective dose given perorally to mice infected with Streptococcus pyogenes C 203; format: functional; conditions: po; in short: as §1
Compound,MIC [2] [µg/mL],MIC [4] [µg/mL],MIC [5] [µg/mL],MIC [6] [µg/mL],MIC [7] [µg/mL],MIC [8] [µg/mL],MIC [9] [µg/mL],MIC [10] [µg/mL],Ka [11] [M⁻¹],ED50 [1] [mg/kg],MIC [3] [µg/mL],ED50 [12] [mg/kg]
NCCCCNC(=O)[C@H]1NC(=O)[C@H]2NC(=O)[C@H](NC(=O)[C@@H]3NC(=O)[C@H]4NC(=O)[C@@H](Cc5ccc(c(Cl)c5)Oc5cc3cc(c5O)Oc3ccc(cc3Cl)[C@H]2O)NC(=O)[C@H](N)c2ccc(O)c(c2)Oc2cc(O)cc4c2)c2ccc(O)c(c2)-c2c(O)cc(O)cc21,0.06,32,0.06,0.06,8,32,0.12,0.12,,0.54,0.12,
CCOC(=O)CNC(=O)[C@H]1NC(=O)[C@H]2NC(=O)[C@H](NC(=O)[C@@H]3NC(=O)[C@H]4NC(=O)[C@@H](Cc5ccc(c(Cl)c5)Oc5cc3cc(c5O[C@@H]3O[C@@H](CO)[C@@H](O)[C@H](O)[C@@H]3NC(=O)CCCCCCC(C)C)Oc3ccc(cc3Cl)[C@H]2O[C@@H]2O[C@@H](CO)[C@@H](O)[C@H](O)[C@@H]2NC(C)=O)NC(=O)[C@H](N)c2ccc(O)c(c2)Oc2cc(O)cc4c2)c2ccc(O)c(c2)-c2c(O[C@H]3O[C@H](CO)[C@@H](O)[C@@H](O)[C@@H]3O)cc(O)cc21,0.06,,0.12,0.25,,,0.12,0.06,120000,0.1,,> 300
N[C@H]1C(=O)N[C@@H]2Cc3ccc(c(Cl)c3)Oc3cc4cc(c3O)Oc3ccc(cc3Cl)[C@@H](O)[C@@H]3NC(=O)[C@H](NC(=O)[C@@H]4NC(=O)[C@@H](NC2=O)c2cc(O)cc(c2)Oc2cc1ccc2O)c1ccc(O)c(c1)-c1c(O)cc(O)cc1[C@@H](C(=O)NCCCN1CCOCC1)NC3=O,0.06,32,0.06,0.06,8,64,0.12,0.12,,1.4,0.12,
CC(=O)NC1C(O[C@@H]2c3ccc(c(Cl)c3)Oc3cc4cc(c3O)Oc3ccc(cc3Cl)C[C@H]3NC(=O)[C@H](N)c5ccc(O)c(c5)Oc5cc(O)cc(c5)[C@H](NC3=O)C(=O)N[C@H]4C(=O)N[C@H]3C(=O)N[C@@H]2C(=O)N[C@H](C(=O)NCCCN(C)C)c2cc(O)cc(O)c2-c2cc3ccc2O)OC(CO)C(O)C1O (some centres not stated),0.12,,0.06,0.12,64,> 128,0.25,0.25,54000,2.2,,
CNCCNC(=O)[C@H]1NC(=O)[C@H]2NC(=O)[C@H](NC(=O)[C@@H]3NC(=O)[C@H]4NC(=O)[C@@H](Cc5ccc(c(Cl)c5)Oc5cc3cc(c5O)Oc3ccc(cc3Cl)[C@H]2O)NC(=O)[C@H](N)c2ccc(O)c(c2)Oc2cc(O)cc4c2)c2ccc(O)c(c2)-c2c(O)cc(O)cc21,0.06,32,0.03,0.06,4,32,0.12,0.12,,2.2,0.06,

# The remaining compounds from weak to strong by MIC [2], led by results:
MIC [2] [µg/mL],MIC [4] [µg/mL],MIC [5] [µg/mL],MIC [6] [µg/mL],MIC [7] [µg/mL],MIC [8] [µg/mL],MIC [9] [µg/mL],MIC [10] [µg/mL],Ka [11] [M⁻¹],Compound,ED50 [1] [mg/kg],MIC [3] [µg/mL],ED50 [12] [mg/kg]
0.06,32,0.06,0.06,8,32,0.12,0.12,,CN(C)CCCCNC(=O)[C@H]1NC(=O)[C@H]2NC(=O)[C@H](NC(=O)[C@@H]3NC(=O)[C@H]4NC(=O)[C@@H](Cc5ccc(c(Cl)c5)Oc5cc3cc(c5O)Oc3ccc(cc3Cl)[C@H]2O)NC(=O)[C@H](N)c2ccc(O)c(c2)Oc2cc(O)cc4c2)c2ccc(O)c(c2)-c2c(O)cc(O)cc21,0.54,0.12,
0.06,16,0.06,0.06,2,32,0.12,0.12,,CNCCCN(C)C(=O)[C@H]1NC(=O)[C@H]2NC(=O)[C@H](NC(=O)[C@@H]3NC(=O)[C@H]4NC(=O)[C@@H](Cc5ccc(c(Cl)c5)Oc5cc3cc(c5O)Oc3ccc(cc3Cl)[C@H]2O)NC(=O)[C@H](N)c2ccc(O)c(c2)Oc2cc(O)cc4c2)c2ccc(O)c(c2)-c2c(O)cc(O)cc21,0.95,0.06,
